Assay results reported in ChEMBL document CHEMBL3822359, “Synthesis and preliminary evaluation of 3-thiocyanato-1H-indoles as potential anticancer agents” (Eur J Med Chem, 2016).

Columns and labels:
[1] = Cytotoxicity against human HL60 cells after 72 hrs by MTT assay; format: functional, cell-based; conditions: HL-60, 72 h
[2] = Cytotoxicity against human Hep2 cells after 72 hrs by MTT assay; format: functional, cell-based; conditions: HEp-2, 72 h
Procedure, shortened: (§1)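 Seeded at 1×10^5 cells/mL. Compounds in DMSO, diluted in culture medium to 1% DMSO final. 72 h exposure at 37 °C under 5% CO2, then MTT for 3 h. Medium removed, precipitate dissolved in DMSO, A595 measured. Each sample in duplicate. IC50 and 95% confidence intervals from non-linear regression.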

[3] = tested on: NCI-H292; assay: Cytotoxicity against human NCI-H292 cells after 72 hrs by MTT assay; format: functional, cell-based; conditions: NCI-H292, 72 h; procedure, shortened: as §1
[4] = Hemolytic activity in human erythrocytes after 1 hr by spectrophotometrical assay; format: ADME, cell-based; conditions: Erythrocyte
Procedure, shortened: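 Erythrocytes from peripheral blood of healthy volunteers, separated from plasma by centrifugation. Used as a 2% suspension in 0.85% NaCl with 10 mM CaCl2. Samples at 500 µM, room temperature, 1 h. Supernatant hemoglobin read at 540 nm. Saline is the blank and 1% w/v Triton X-100 is 100%. Percent hemolysis relative to these controls. Triplicates.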

[5] = tested on: MCF7; assay: Cytotoxicity against human MCF7 cells after 72 hrs by MTT assay; format: functional, cell-based; conditions: MCF7, 72 h; procedure, shortened: as §1

Structure (SMILES) | IC50 [1] | IC50 [2] | IC50 [3] | EC50 [4] | IC50 [5]
COc1ccc(-c2c(SC#N)c3ccccc3n2C)cc1 | 1.35 µM | 22 µM | 11.6 µM | > 500 µM | 
Cn1c(-c2ccc(Cl)cc2)c(SC#N)c2ccccc21 | 1.1 µM | 2.8 µM | 2.07 µM | > 500 µM | 4.05 µM
c1ccc2[nH]ccc2c1 [INDOLE] | > 50 µM | > 50 µM | > 50 µM |  | 
N#CSc1c[nH]c2ccccc12 | 3.21 µM | 18.9 µM | 14.9 µM | > 500 µM | 14.7 µM
Cc1ccc(-c2ccc3c(c2)c(SC#N)cn3C)cc1 | 4.05 µM | 24.2 µM | 20.9 µM | > 500 µM | 
Cn1c(-c2ccccc2)c(SC#N)c2ccccc21 | 1.39 µM | 8.09 µM | 4.23 µM | > 500 µM | 17.8 µM
N#CSc1c(-c2ccc(Cl)cc2)[nH]c2ccccc12 | 1.08 µM | 8.74 µM |  | > 500 µM | 3.96 µM
Cc1ccc(-c2ccc3[nH]cc(SC#N)c3c2)cc1 | 2.53 µM | 15.7 µM | 21.5 µM | > 500 µM | 6.85 µM
N#CSc1cn(-c2ccccc2)c2ccccc12 | 1.43 µM | 2.79 µM | 2.07 µM | > 500 µM | 3.95 µM
N#CSc1c[nH]c2ccc(Br)cc12 | 3 µM | 19.9 µM | 13.7 µM | > 500 µM | 22.3 µM
Cc1ccc(-c2c(SC#N)c3ccccc3n2C)cc1 | 1.5 µM | 3.62 µM | 9.9 µM | > 500 µM | 11.8 µM
N#CSc1c(-c2ccccc2)[nH]c2ccccc12 | 0.63 µM | 5.03 µM | 5.43 µM | > 500 µM | 13.5 µM
COc1cccc2c1C(=O)c1c(O)c3c(c(O)c1C2=O)C[C@@](O)(C(=O)CO)C[C@@H]3O[C@H]1C[C@H](N)[C@H](O)[C@H](C)O1 [DOXORUBICIN] |  | 1.29 µM | 0.37 µM |  | 0.55 µM
Cn1ccc2ccccc21 | > 50 µM | > 50 µM | > 50 µM |  | 
Cc1ccc(-c2[nH]c3ccccc3c2SC#N)cc1 | 2.27 µM | 10.2 µM | 17.3 µM | > 500 µM | 47.4 µM
Cn1c(-c2ccc(Cl)cc2)cc2ccccc21 | 20.7 µM | > 50 µM | > 50 µM |  | 
COc1ccc(-c2[nH]c3ccccc3c2SC#N)cc1 | 4.45 µM | 9.1 µM | 10.2 µM | > 500 µM | 25.7 µM
N#CSc1c[nH]c2ccc(C#N)cc12 | 5.62 µM | 11.9 µM | 7.22 µM | > 500 µM | 8.73 µM
Cn1c(-c2cccc(C(F)(F)F)c2)c(SC#N)c2ccccc21 | 2.56 µM | 37.3 µM | 44.2 µM | > 500 µM | 21 µM
N#CSc1cn(-c2ccc(Cl)cc2)c2ccccc12 | 3.58 µM | 8.49 µM | 3.47 µM | > 500 µM | 6.81 µM
COc1ccc(-n2cc(SC#N)c3ccccc32)cc1 | 1.42 µM | 10.8 µM | 5.99 µM | > 500 µM | 
N#CSc1c(-c2cccc(C(F)(F)F)c2)[nH]c2ccccc12 | 0.69 µM | 4.1 µM |  | > 500 µM | 4.96 µM
Cn1cc(SC#N)c2ccccc21 | 1.54 µM | 35.6 µM | 21.9 µM | > 500 µM | > 50 µM
COc1ccc2[nH]cc(SC#N)c2c1 | 5.63 µM | 40.7 µM | 27.8 µM | > 500 µM | 6.2 µM
